Measurements taken from ChEMBL document CHEMBL2029242 (J Med Chem, 2012).
pIC50, pKd: −log10 of the molar value.

Key:
[1] = test system: A-375; assay: Cytotoxicity against human A375 cells expressing BRAF V600E mutant after 72 hrs by cell titer blue assay; type: functional, cell-based; settings: A-375, 72 h
Summary of the method: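 Cells were grown in ATCC-recommended media and kept overnight in 0.5% serum. They were then exposed to compound for 72 h, and Cell Titer Blue was added for 3 h. EC50 came from fluorometric concentration−response curves, run in duplicate and repeated at least once.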

[2] = molecular target: T1, Serine/threonine-protein kinase B-raf (Homo sapiens, UniProt P15056, V600E)
T1 sequence (P15056 2-766 V600E limits assumed): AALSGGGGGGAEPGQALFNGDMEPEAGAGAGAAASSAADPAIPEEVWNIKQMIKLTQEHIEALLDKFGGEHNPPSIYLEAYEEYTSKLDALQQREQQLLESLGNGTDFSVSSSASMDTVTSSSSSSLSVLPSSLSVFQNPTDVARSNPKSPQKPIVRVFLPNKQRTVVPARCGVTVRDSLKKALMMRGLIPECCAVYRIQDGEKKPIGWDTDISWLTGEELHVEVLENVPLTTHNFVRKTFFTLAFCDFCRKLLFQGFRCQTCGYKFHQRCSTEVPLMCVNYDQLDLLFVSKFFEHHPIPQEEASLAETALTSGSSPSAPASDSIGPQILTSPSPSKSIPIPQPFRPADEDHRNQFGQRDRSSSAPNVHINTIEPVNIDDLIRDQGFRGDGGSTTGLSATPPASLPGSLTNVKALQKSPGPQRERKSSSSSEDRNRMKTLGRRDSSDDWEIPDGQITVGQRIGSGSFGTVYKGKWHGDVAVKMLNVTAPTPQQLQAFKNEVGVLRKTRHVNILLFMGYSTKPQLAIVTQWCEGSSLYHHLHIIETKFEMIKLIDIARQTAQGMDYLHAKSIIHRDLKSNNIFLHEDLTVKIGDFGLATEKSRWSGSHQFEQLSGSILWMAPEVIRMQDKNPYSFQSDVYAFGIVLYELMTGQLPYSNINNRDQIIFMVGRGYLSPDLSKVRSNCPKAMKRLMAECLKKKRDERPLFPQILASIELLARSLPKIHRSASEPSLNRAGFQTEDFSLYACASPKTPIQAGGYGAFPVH

[3] = molecular target: T1, Serine/threonine-protein kinase B-raf; remark: listed apart in the source
[4] = Stability in rat liver microsomes assessed as compound remaining at 1 uM after 60 mins; type: ADME, Microsome; settings: read-out: Stability
Summary of the method: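 Pooled liver microsomes (0.5 mg/mL) were premixed with 0.1 M phosphate buffer pH 7.4, 6.5 mM MgCl2 and test compound (1 μM final, 0.2% DMSO). NADPH (1 mM) started the reaction at 37 °C, in duplicate. Minus-NADPH and testosterone controls were included. Aliquots were taken at 0, 5, 15, 30 and 60 min and quenched in acetonitrile containing internal standard.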

[5] = Tmax in Sprague-Dawley rat at 10 mg/kg, po; type: ADME, organism-based; parameters: dose 10 mg/kg, route oral; settings: in vivo
Summary of the method: (§1)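 Male Sprague-Dawley rats (250–350 g, jugular-catheterized) received a single dose either iv at 1 mg/kg in 3:1 PEG400/water (n = 2) or po at 10 mg/kg in Pharmatek #6 (n = 3). Plasma was sampled at 5 min (iv only), 15 and 30 min, and 1, 2, 4, 6 and 24 h. Samples were analyzed by LC-MS/MS after acetonitrile precipitation. Parameters came from noncompartmental linear-trapezoidal analysis of individual animals.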

[6] = Clearance in Sprague-Dawley rat at 1 mg/kg, iv and 10 mg/kg, po; type: ADME, organism-based; settings: in vivo
Summary of the method: (§2)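 Single-dose PK. Rats: male Sprague−Dawley, jugular-catheterized, 1 mg/kg iv in 3:1 PEG400/water (n = 2) and 10 mg/kg po in Pharmatek #6 (n = 3). Female athymic nude mice: 100 mg/kg po in Pharmatek #6 (n = 3). Beagle dogs and male cynomolgus monkeys (n = 3): crossover, 1 mg/kg iv and 10 mg/kg po in 22% HPβCD, overnight fast. Plasma LC-MS/MS to 24 h; noncompartmental parameters, mean ± SD.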

[7] = Cmax in Sprague-Dawley rat at 10 mg/kg, po; type: ADME, organism-based; parameters: dose 10 mg/kg, route oral; settings: in vivo; summary of the method: as §2
[8] = Oral bioavailability in Sprague-Dawley rat at 10 mg/kg; type: ADME, organism-based; settings: in vivo; summary of the method: as §1
[9] = Terminal half life in Sprague-Dawley rat at 1 mg/kg, iv and 10 mg/kg, po; type: ADME, organism-based; settings: in vivo, read-out: beta t1/2 (converted); summary of the method: as §1
[10] = AUC (infinity) in Sprague-Dawley rat at 10 mg/kg, po; type: ADME, organism-based; parameters: time infinity, dose 10 mg/kg, route oral; settings: plasma; summary of the method: as §2
[11] = Volume of distribution in Sprague-Dawley rat at 1 mg/kg, iv and 10 mg/kg, po; type: ADME, organism-based; settings: in vivo; summary of the method: as §1

Row | pKd [2] | pIC50 [3] | remaining at 1 h, 1 µM [4] | Tmax [5] | clearance [6] | Cmax [7] | bioavailability [8] | half-life [9] | AUC(0-inf) [10] | Vd [11] | SMILES | pIC50 [1]
1 | 6.89 | 6.51 | – | – | – | – | – | – | – | – | COc1cc2ncnc(Oc3cccc(NC(=O)Nc4cc(C5(C(F)(F)F)CCC5)no4)c3)c2cc1OC | 5.65
2 | 6.57 | 7.21 | – | – | – | – | – | – | – | – | COc1cc2ncnc(Oc3cccc(NC(=O)Nc4cc(C(C)(C)C(F)(F)F)nn4-c4ccccc4)c3)c2cc1OC | –
3 | 7.51 | 6.47 | – | – | – | – | – | – | – | – | COc1cc2ncnc(Oc3cccc(NC(=O)Nc4cc(C(C)C)no4)c3)c2cc1OC | 5.53
4 | 7.36 | 6.81 | 82% | 2 h | 4 mL/min/kg | 7.9 µM | 48% | 4.7 h | 42 µM·h | 0.6 L/kg | COc1cc2ncnc(Oc3cccc(NC(=O)Nc4cc(C(C)(C)F)no4)c3)c2cc1OC | 6.90
5 | 7.43 | 6.87 | – | – | – | – | – | – | – | – | COc1cc2ncnc(Oc3cccc(NC(=O)Nc4cc(C5CCCC5)on4)c3)c2cc1OC | 6.31
6 | 7.57 | 6.74 | – | – | – | – | – | – | – | – | COc1cc2ncnc(Oc3cccc(NC(=O)Nc4cc(C5(C(F)(F)F)CC5)on4)c3)c2cc1OC | 6.93
7 | – | – | – | – | – | – | – | – | – | – | COc1cc2ncnc(Oc3cccc(NC(=O)Nc4ccc(C(C)(C)C)cc4)c3)c2cc1OC | 5.46
8 | 7.30 | 7.03 | – | – | – | – | – | – | – | – | COc1cc2ncnc(Sc3cccc(NC(=O)Nc4cc(C(C)(CF)CF)on4)c3)c2cc1OC | 6.65
9 | 7.12 | 5.95 | – | – | – | – | – | – | – | – | COc1cc2ncnc(Oc3cccc(NC(=O)Nc4cnn(C(C)(C)C)c4)c3)c2cc1OC | < 4.82
10 | 7.07 | 6.30 | – | – | – | – | – | – | – | – | COc1cc2ncnc(Oc3cccc(NC(=O)Nc4cc(C(C)(C)C)nn4C(C)C)c3)c2cc1OC | 6.27
11 | 7.06 | 6.47 | – | – | – | – | – | – | – | – | COc1cc2ncnc(Oc3cccc(NC(=O)Nc4cc(C(C)(C)C)nn4C)c3)c2cc1OC | 5.37
12 | 6.88 | 6.47 | – | – | – | – | – | – | – | – | COc1cc2ncnc(Oc3cccc(NC(=O)Nc4cc(C(C)(CF)CF)no4)c3)c2cc1OC | 5.70
13 | 6.91 | 5.95 | – | – | – | – | – | – | – | – | COc1cc2ncnc(Oc3cccc(NC(=O)Nc4cc(C5CCCC5)no4)c3)c2cc1OC | 5.36
14 | 6.76 | 6.32 | – | – | – | – | – | – | – | – | COc1cc2ncnc(Oc3cccc(NC(=O)Nc4cc(C(C)(C)C)nn4Cc4ccccc4)c3)c2cc1OC | 5.73
15 | 7.41 | 7.08 | – | – | – | – | – | – | – | – | COc1cc2ncnc(Sc3cccc(NC(=O)Nc4cc(C(C)(C)F)no4)c3)c2cc1OC | 5.83
16 | 7.32 | 6.48 | – | – | – | – | – | – | – | – | COc1cc2ncnc(Oc3cccc(NC(=O)Nc4cc(C(C)(C)C#N)no4)c3)c2cc1OC | 5.21
17 | 6.53 | 7.68 | – | 1.3 h | 3.1 mL/min/kg | 6.7 µM | 33% | 4.2 h | 25.9 µM·h | 0.3 L/kg | COc1cc2ncnc(Oc3cccc(NC(=O)Nc4cc(C(C)(C)C)nn4-c4ccccc4)c3)c2cc1OC | –
18 | 7.11 | 5.65 | – | – | – | – | – | – | – | – | COc1cc2ncnc(Oc3cccc(NC(=O)Nc4cc(C(F)(F)F)no4)c3)c2cc1OC | 5.29

Row | pKd [2] | pIC50 [3] | remaining at 1 h, 1 µM [4] | Tmax [5] | clearance [6] | Cmax [7] | bioavailability [8] | half-life [9] | AUC(0-inf) [10] | Vd [11] | SMILES | pIC50 [1]
19 | 6.17 | < 4.82 | – | – | – | – | – | – | – | – | COc1cc2ncnc(Oc3cccc(NC(=O)Nc4cc(C)on4)c3)c2cc1OC | < 4.82
20 | 7.35 | 6.96 | – | – | – | – | – | – | – | – | COc1cc2ncnc(Oc3cccc(NC(=O)Nc4cc(C(C)(CF)CF)on4)c3)c2cc1OC | 6.84
21 | 6.82 | 6.49 | – | – | – | – | – | – | – | – | COCC(C)(C)c1cc(NC(=O)Nc2cccc(Oc3ncnc4cc(OC)c(OC)cc34)c2)no1 | 5.81
22 | 7.12 | 6.19 | – | – | – | – | – | – | – | – | COc1cc2ncnc(Oc3cccc(NC(=O)Nc4cc(C(C)(F)F)no4)c3)c2cc1OC | 6.16
23 | 5.84 | < 4.82 | – | – | – | – | – | – | – | – | COc1cc2ncnc(Oc3cccc(NC(=O)Nc4cc(-c5ccccc5)no4)c3)c2cc1OC | 5.15
24 | 7.18 | 6.76 | – | 1.7 h | – | 4.7 µM | – | – | 40.7 µM·h | – | COc1cc2ncnc(Oc3cccc(NC(=O)Nc4cc(C(C)(C)C(F)(F)F)no4)c3)c2cc1OC | 6.26
25 | 7.72 | 6.45 | – | – | – | – | – | – | – | – | COc1cc2ncnc(Oc3cccc(NC(=O)Nc4cc(C(C)C)on4)c3)c2cc1OC | 6.28
26 | 7.13 | 6.85 | – | – | – | – | – | – | – | – | COc1cc2ncnc(Sc3cccc(NC(=O)Nc4cc(C(C)(C)C(F)(F)F)on4)c3)c2cc1OC | < 4.82
27 | 6.87 | 6.02 | – | – | – | – | – | – | – | – | COc1cc2ncnc(Oc3cccc(NC(=O)Nc4cc(-c5ccccc5)on4)c3)c2cc1OC | < 4.82
28 | – | – | 46% | 0.8 h | 7.3 mL/min/kg | 11 µM | 49% | 19.2 h | 17 µM·h | 0.5 L/kg | COc1cc2ncnc(Oc3cccc(NC(=O)Nc4cc(C(C)(C)C)on4)c3)c2cc1OC | 6.48
29 | 7.51 | 6.33 | – | – | – | – | – | – | – | – | COc1cc2ncnc(Sc3cccc(NC(=O)Nc4cc(C5(C(F)(F)F)CC5)on4)c3)c2cc1OC | 6.65
30 | 7.31 | 6.19 | – | – | – | – | – | – | – | – | COc1cc2ncnc(Oc3cccc(NC(=O)Nc4cc(C(C)(C)CO)on4)c3)c2cc1OC | < 4.82
31 | – | – | 51% | 0.8 h | 9.8 mL/min/kg | 0.7 µM | 6% | 8.2 h | 1.9 µM·h | 1 L/kg | COc1cc2ncnc(Oc3cccc(NC(=O)Nc4cc(C(C)(C)C)no4)c3)c2cc1OC | –
32 | 7.00 | 6.17 | – | – | – | – | – | – | – | – | COc1cc2ncnc(Oc3cccc(NC(=O)Nc4cc(C(C)(C)C)nn4CC(C)C)c3)c2cc1OC | 5.93
33 | 7.54 | 6.56 | 92% | 2 h | 2.9 mL/min/kg | 21.1 µM | 100% | 3.5 h | 127 µM·h | 0.5 L/kg | COc1cc2ncnc(Oc3cccc(NC(=O)Nc4cc(C(C)(C)F)on4)c3)c2cc1OC | 6.31
34 | – | – | – | – | – | – | – | – | – | – | COc1cc2ncnc(Oc3cccc(NC(=O)Nc4cccc(C(C)(C)C)c4)c3)c2cc1OC | 5.75
35 | 6.76 | < 5.78 | – | – | – | – | – | – | – | – | COc1cc2ncnc(Oc3cccc(NC(=O)Nc4cc(C(C)(C)C)nn4C4CCCCC4)c3)c2cc1OC | < 4.82
